Variants at the floor of the assay were thinned out.
B1: tRNA (parent)
chain: GUUCCGUUGGCGUAAUGGUAACGCGUCUCCCUCCUAAGGAGAAGACUGCGGGUUCGAGUCCCGUACGGAACG

Variants of: B1
Experiment: yeast fitness relative to wild type (ratio to wild type); higher = fitter; tRNA-Arg(CCU), competitive growth, 37 C, YPD
Method in brief: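 For this measurement, the tRNA-Arg(CCU) gene was varied by chemical synthesis at a 3% per-site mutation rate across 69 sites, and each variant was placed at the native genomic locus in Saccharomyces cerevisiae. The pooled strains went through a 24-hour competition in YPD at 37°C in six parallel replicates, with amplicons from start and end populations read by 100-nucleotide paired-end sequencing. Darwinian fitness relative to wild type followed from the change in each genotype's frequency. Genotypes needed ≥ 100 starting reads, and estimates < 0.5 were set to 0.5.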

Yeast fitness, ≤ 0.5:
U2C C24U A57U
U28G C29A C66U
G10A U26A A43G A70U
C27U A40U U54C
C5U A15G C60A A70C

From the RNAGym collection of RNA variant scans (doi:10.1126/science.aae0568)
